19 compounds from ChEMBL document CHEMBL4007404, “Identification of High-Potency Human TLR8 and Dual TLR7/TLR8 Agonists in Pyrimidine-2,4-diamines” (J Med Chem, 2017) can be followed below.

Activity calls are given as the source filed them. The calls are words filed in the database; no cut-off is given here.

Holding throughout (format): cell-based
For assay [1], the target named is Toll-like receptor 5 (Homo sapiens) (UniProt O60602). Briefly: Activity at human TLR5 expressed in HEK293 cells co-expressing secreted alkaline phosphatase assessed as induction of NF-kappaB/AP-1 promoter activity by measuring increase in secreted alkaline phosphatase level by spectrophotometric method. An outline of the steps:
(§1)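 HEK293 cells stably co-transfected with the relevant human TLR (2, 3, 4, 5, 7, 8 or 9) plus an NF-κB/AP-1-driven secreted alkaline phosphatase reporter, kept in selection medium. Cells at ~10⁵ cells/ml were exposed to graded concentrations of stimuli in 384-well format, liquid-handler assisted. Supernatant sAP was read at 620 nm with an alkaline phosphatase-specific chromogen.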

For assay [2], the target named is Toll-like receptor 2 (Homo sapiens) (UniProt O60603). The assay is described as follows: Activity at human TLR2 expressed in HEK293 cells co-expressing secreted alkaline phosphatase assessed as induction of NF-kappaB/AP-1 promoter activity by measuring increase in secreted alkaline phosphatase level by spectrophotometric method. An outline of the steps: as §1
Sequence of Toll-like receptor 2 (Homo sapiens) (O60603 whole entry): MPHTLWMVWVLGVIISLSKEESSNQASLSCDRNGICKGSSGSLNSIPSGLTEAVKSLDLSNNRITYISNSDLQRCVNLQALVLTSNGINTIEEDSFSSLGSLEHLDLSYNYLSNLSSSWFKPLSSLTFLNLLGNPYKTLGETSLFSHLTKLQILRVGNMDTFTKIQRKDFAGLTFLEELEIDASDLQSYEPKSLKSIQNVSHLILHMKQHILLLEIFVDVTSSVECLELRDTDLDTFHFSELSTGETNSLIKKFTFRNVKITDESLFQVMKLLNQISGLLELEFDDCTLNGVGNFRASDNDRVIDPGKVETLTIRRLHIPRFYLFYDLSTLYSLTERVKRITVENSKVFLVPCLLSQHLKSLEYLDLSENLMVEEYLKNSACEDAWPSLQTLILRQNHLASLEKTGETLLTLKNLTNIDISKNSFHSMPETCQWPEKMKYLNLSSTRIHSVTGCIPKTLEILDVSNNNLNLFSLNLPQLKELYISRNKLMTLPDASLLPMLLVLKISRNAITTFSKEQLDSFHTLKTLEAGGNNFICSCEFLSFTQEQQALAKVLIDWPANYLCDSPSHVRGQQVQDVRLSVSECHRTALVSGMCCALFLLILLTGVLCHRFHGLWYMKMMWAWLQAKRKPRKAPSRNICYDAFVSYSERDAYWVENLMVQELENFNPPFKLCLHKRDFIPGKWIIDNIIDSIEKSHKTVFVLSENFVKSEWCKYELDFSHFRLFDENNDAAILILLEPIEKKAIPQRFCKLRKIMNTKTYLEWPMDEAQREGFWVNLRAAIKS
In another assay the target is T1, Toll-like receptor 7 (Homo sapiens, UniProt Q9NYK1).
T1 sequence (Q9NYK1 whole entry): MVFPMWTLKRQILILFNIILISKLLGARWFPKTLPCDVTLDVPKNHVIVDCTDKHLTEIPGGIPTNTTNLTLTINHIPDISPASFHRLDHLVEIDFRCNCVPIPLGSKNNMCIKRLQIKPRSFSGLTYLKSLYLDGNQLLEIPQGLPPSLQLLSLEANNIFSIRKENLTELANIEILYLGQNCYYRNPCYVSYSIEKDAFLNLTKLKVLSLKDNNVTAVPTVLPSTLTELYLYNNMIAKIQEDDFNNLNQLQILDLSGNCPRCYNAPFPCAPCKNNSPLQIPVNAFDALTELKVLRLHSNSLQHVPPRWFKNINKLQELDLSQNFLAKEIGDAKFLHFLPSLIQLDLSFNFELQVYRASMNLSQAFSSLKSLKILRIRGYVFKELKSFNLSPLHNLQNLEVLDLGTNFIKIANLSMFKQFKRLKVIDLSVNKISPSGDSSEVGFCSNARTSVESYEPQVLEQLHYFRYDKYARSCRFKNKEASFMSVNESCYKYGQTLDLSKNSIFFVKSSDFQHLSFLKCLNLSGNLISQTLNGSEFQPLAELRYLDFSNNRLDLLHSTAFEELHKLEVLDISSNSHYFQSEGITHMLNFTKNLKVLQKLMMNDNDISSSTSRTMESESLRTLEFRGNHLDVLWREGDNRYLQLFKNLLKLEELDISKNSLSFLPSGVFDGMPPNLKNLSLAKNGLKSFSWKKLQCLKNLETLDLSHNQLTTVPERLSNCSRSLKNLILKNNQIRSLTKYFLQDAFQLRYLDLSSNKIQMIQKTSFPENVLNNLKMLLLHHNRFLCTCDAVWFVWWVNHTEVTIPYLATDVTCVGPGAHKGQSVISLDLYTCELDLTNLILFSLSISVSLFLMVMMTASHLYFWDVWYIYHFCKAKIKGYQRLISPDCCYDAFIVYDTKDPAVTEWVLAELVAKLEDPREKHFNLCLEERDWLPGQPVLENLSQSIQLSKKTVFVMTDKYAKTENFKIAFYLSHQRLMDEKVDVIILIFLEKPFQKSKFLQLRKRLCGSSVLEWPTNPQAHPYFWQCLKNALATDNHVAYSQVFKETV
Briefly: Agonist activity at human TLR7 expressed in HEK293 cells co-expressing secreted alkaline phosphatase assessed as induction of NF-kappaB/AP-1 promoter activity by measuring increase in secreted alkaline phosphatase level by spectrophotometric method. An outline of the steps: as §1

In assay [3] the target is Toll-like receptor 3 (Homo sapiens) (UniProt O15455). Briefly: Activity at human TLR3 expressed in HEK293 cells co-expressing secreted alkaline phosphatase assessed as induction of NF-kappaB/AP-1 promoter activity by measuring increase in secreted alkaline phosphatase level by spectrophotometric method. An outline of the steps:
as §1

The target of assay [4] is Toll-like receptor 4 (Homo sapiens) (UniProt O00206). The assay is described as follows: Activity at human TLR4 expressed in HEK293 cells co-expressing secreted alkaline phosphatase assessed as induction of NF-kappaB/AP-1 promoter activity by measuring increase in secreted alkaline phosphatase level by spectrophotometric method. An outline of the steps: as §1
Sequence of Toll-like receptor 4 (Homo sapiens) (O00206 whole entry): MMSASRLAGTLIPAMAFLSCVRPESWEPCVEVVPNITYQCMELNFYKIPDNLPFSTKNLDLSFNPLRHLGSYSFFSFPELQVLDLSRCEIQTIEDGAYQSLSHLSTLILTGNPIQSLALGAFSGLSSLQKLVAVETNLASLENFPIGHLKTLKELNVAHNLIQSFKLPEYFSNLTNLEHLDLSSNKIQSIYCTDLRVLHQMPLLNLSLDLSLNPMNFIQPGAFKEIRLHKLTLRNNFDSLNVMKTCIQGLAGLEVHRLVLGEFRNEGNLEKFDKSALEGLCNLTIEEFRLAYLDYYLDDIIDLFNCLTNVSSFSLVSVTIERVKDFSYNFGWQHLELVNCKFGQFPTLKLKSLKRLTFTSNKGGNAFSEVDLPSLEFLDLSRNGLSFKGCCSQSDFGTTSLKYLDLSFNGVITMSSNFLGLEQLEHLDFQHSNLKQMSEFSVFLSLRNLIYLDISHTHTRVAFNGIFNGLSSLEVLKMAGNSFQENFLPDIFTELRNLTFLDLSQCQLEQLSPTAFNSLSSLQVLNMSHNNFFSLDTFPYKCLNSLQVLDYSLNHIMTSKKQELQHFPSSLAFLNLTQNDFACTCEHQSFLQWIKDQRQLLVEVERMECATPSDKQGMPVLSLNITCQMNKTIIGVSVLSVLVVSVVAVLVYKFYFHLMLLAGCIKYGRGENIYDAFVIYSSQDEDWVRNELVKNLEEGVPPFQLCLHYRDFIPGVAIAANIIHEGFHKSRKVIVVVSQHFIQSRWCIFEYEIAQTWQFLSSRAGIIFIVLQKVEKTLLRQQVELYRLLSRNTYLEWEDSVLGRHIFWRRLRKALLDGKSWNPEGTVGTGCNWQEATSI
Assay [5] has as its target T2, Toll-like receptor 9 (Homo sapiens) (UniProt Q9NR96).
T2 sequence (whole entry): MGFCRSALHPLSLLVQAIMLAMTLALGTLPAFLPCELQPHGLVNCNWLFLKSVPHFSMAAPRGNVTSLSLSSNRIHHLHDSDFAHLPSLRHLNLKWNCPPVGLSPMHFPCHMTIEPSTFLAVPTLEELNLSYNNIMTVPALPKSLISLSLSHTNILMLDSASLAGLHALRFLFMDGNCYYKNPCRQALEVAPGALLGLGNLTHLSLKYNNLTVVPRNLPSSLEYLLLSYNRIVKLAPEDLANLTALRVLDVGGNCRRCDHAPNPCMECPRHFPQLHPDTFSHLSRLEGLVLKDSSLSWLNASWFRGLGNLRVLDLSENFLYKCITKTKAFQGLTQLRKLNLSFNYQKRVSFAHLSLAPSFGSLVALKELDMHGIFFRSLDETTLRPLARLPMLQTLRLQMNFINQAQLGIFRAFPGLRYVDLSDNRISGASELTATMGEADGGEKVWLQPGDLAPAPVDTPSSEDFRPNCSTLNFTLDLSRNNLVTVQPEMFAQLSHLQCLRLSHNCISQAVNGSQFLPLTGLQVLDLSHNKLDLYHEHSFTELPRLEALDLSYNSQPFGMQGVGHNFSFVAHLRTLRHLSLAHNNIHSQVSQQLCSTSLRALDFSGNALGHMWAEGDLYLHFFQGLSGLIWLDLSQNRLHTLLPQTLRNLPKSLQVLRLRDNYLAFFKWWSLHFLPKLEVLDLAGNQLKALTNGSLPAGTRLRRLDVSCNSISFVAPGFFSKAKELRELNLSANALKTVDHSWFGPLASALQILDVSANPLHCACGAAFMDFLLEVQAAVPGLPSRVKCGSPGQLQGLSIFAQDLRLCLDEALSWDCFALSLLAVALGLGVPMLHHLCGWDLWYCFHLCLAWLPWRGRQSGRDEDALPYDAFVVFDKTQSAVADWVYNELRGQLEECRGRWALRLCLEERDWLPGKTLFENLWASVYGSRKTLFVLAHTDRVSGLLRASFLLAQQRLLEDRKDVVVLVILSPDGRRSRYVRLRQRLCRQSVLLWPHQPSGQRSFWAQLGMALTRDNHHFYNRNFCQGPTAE
Briefly: Activity at human TLR9 expressed in HEK293 cells co-expressing secreted alkaline phosphatase assessed as induction of NF-kappaB/AP-1 promoter activity by measuring increase in secreted alkaline phosphatase level by spectrophotometric method. In outline: as §1

Usually EC50 stands for the concentration that produces a half-maximal response.

Sequence of Toll-like receptor 5 (Homo sapiens) (O60602 whole entry): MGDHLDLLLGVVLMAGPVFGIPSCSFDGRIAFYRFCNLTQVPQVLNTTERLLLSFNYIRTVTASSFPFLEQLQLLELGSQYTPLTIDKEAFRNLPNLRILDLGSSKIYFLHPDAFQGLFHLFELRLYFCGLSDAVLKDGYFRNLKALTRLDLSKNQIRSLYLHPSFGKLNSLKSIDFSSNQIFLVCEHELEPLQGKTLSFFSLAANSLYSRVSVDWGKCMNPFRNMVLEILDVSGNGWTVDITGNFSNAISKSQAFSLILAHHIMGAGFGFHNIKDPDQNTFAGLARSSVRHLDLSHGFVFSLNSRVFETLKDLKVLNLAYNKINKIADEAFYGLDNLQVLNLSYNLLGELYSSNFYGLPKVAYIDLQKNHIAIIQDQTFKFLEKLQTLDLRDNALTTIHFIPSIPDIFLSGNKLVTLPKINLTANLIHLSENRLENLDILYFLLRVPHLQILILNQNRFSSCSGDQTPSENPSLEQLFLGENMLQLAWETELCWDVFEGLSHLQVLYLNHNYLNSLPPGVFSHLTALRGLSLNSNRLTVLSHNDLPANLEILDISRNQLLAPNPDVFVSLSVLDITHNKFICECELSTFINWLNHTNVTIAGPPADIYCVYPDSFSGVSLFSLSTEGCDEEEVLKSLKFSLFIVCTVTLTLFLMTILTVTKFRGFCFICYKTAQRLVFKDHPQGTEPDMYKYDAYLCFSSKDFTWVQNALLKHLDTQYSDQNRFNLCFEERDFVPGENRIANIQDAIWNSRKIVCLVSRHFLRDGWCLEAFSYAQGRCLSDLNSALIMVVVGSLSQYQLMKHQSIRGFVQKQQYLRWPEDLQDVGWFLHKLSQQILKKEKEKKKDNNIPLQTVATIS
Sequence of Toll-like receptor 3 (Homo sapiens) (O15455 whole entry): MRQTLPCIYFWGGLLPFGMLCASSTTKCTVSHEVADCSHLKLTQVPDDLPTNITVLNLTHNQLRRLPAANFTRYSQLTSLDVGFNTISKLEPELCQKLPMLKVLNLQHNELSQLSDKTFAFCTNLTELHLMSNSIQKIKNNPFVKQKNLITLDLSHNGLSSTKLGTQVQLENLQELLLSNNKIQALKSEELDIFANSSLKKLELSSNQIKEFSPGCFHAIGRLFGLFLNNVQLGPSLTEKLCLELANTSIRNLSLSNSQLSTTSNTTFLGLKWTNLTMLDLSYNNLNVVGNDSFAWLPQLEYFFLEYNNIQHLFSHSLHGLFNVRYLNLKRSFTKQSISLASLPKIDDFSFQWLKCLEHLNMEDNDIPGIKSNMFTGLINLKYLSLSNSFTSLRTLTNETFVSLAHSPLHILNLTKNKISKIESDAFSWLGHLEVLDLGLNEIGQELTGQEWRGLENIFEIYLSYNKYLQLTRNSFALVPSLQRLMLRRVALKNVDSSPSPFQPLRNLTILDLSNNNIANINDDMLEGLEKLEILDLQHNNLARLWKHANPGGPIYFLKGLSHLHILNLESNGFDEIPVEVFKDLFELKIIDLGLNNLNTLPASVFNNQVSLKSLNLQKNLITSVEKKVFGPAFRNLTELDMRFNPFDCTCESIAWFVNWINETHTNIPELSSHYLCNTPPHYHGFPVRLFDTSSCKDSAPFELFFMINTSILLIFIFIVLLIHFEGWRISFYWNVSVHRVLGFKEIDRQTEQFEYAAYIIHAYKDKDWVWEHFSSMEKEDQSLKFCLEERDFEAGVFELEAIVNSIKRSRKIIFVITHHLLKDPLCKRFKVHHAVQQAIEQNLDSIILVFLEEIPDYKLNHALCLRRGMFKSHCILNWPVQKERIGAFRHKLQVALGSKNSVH

In the case of `CCCCNc1nc(N)nc(C)c1CCCCCc1ccccc1`, the outcome in assay [1], in assay [2], in assay [3], in assay [4] and in assay [5] was inactive. Further, the EC50 at Toll-like receptor 7 stood at 265 nM.

Take `CCCCNc1nc(N)nc(C)c1CCCN1CCCCCC1`: the outcome in assay [1], in assay [2], in assay [3], in assay [4] and in assay [5] was inactive. Moreover, the EC50 at Toll-like receptor 7 worked out at 730 nM.

For `CCCCNc1nc(N)nc(C)c1CCCN1CCCC1`, the outcome in assay [1], in assay [2], in assay [3], in assay [4] and in assay [5] was inactive. For the same compound, at Toll-like receptor 7, the EC50 turned out to be 562 nM.

Turning to `CCCCNc1nc(N)nc(C)c1CCCn1c(C)nc2ccccc21`, the outcome in assay [1], in assay [2], in assay [3], in assay [4] and in assay [5] was inactive. Further, the EC50 at Toll-like receptor 7 was determined as 379 nM.

Regarding `CCCCNc1nc(N)nc(C)c1CCCC1CCCCC1`, the result in assay [1], in assay [2], in assay [3], in assay [4] and in assay [5] was inactive. Besides, at Toll-like receptor 7, the EC50 amounted to 1100 nM.

Consider `CCCCNc1nc(N)nc(C)c1CC`, for which the result in assay [1], in assay [2], in assay [3], in assay [4] and in assay [5] was inactive. Moreover, the EC50 at Toll-like receptor 7 came to 1270 nM.

`CCCCNc1nc(N)nc(C)c1CCCCO`: the outcome in assay [1], in assay [2], in assay [3], in assay [4] and in assay [5] was inactive. In addition, the EC50 at Toll-like receptor 7 worked out at 1020 nM.

Regarding `CCCCNc1nc(N)nc(C)c1C#C[Si](C)(C)C`, the outcome in assay [1], in assay [2], in assay [3], in assay [4] and in assay [5] was inactive.

`CCCCNc1nc(N)nc(C)c1C`: the result in assay [1], in assay [2], in assay [3], in assay [4] and in assay [5] was inactive. On Toll-like receptor 7, the EC50 is 3400 nM.

`CCCCNc1nc(N)nc(C)c1CCc1ccccc1`: the result in assay [1], in assay [2], in assay [3], in assay [4] and in assay [5] was inactive. Further, the EC50 on Toll-like receptor 7 was found to be 2820 nM.

For the compound `CCCCNc1nc(N)nc(C)c1CCCN(CC)CC`, the outcome in assay [1], in assay [2], in assay [3], in assay [4] and in assay [5] was inactive.

Regarding `CCCCNc1nc(N)nc(C)c1CCCN1CCN(C)CC1`, the result in assay [1], in assay [2], in assay [3], in assay [4] and in assay [5] was inactive. On Toll-like receptor 7, the EC50 worked out at 251 nM.

Consider `C#Cc1c(C)nc(N)nc1NCCCC`, for which the result in assay [1], in assay [2], in assay [3], in assay [4] and in assay [5] was inactive.

Take `CCCCNc1nc(N)nc(C)c1CCCN1C(=O)c2ccccc2C1=O`: the result in assay [1], in assay [2], in assay [3], in assay [4] and in assay [5] was inactive. For the same compound, the EC50 at Toll-like receptor 7 was determined as 1290 nM.

For the compound `CCCCNc1nc(N)nc(C)c1C#CCN1CCCCC1`, the result in assay [1], in assay [2], in assay [3], in assay [4] and in assay [5] was inactive.

Consider `CCCCNc1nc(N)nc(C)c1CCCN1CCN(C(=O)OC(C)(C)C)CC1`, for which the outcome in assay [1], in assay [2], in assay [3], in assay [4] and in assay [5] was inactive.

For the compound `CCCCNc1nc(N)nc(C)c1C#CCc1ccccc1`, the outcome in assay [1], in assay [2], in assay [3], in assay [4] and in assay [5] was inactive.

For the compound `CCCC#Cc1c(C)nc(N)nc1NCCCC`, the outcome in assay [1], in assay [2], in assay [3], in assay [4] and in assay [5] was inactive.

As to `CCCCNc1nc(N)nc(C)c1C#CCN1CCOCC1`, the outcome in assay [1], in assay [2], in assay [3], in assay [4] and in assay [5] was inactive.
